Assay results reported in ChEMBL document CHEMBL3112587, “Cytotoxic activity assessment, QSAR and docking study of novel bis-carboxamide derivatives of 4-pyrones synthesized by Ugi four-component reaction” (Eur J Med Chem, 2013).

Assays:
Type in all cases: functional, cell-based
HL-60 = test: Cytotoxicity against human HL60 cells after 72 hrs by MTT assay
Method in brief: (§1)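 RPMI 1640 with penicillin/streptomycin and 10% FBS (20% for HL-60), 37 °C, 5% CO2. Seeding was 40,000 HL-60 (suspension), 50,000 LS180 or 30,000 MCF-7 (monolayer) cells/ml, overnight. Half the medium was replaced with 3-4 compound concentrations in duplicate (DMSO ≤0.5% final), 72 h, then MTT 0.5 mg/ml for 4 h. Read 570 nm minus 655 nm. IC50 versus untreated control by linear regression, mean ± SD.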

MCF7 = test: Cytotoxicity against human MCF7 cells after 72 hrs by MTT assay; method in brief: as §1
[1] = Cytotoxicity against human LS180 cells after 72 hrs by MTT assay
Method in brief: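 Seeding was 40,000 HL-60 (suspension), 50,000 LS180 or 30,000 MCF-7 (monolayer) cells/ml, overnight. Half the medium was replaced with 3-4 compound concentrations in duplicate (DMSO ≤0.5% final), 72 h, then MTT 0.5 mg/ml for 4 h. IC50 versus untreated control by linear regression, mean ± SD.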

[2] = Homo sapiens, HL-60, 72 h, read-out: IC50
[3] = Homo sapiens, HL-60, 72 h, read-out: pIC50 (converted)
[4] = Homo sapiens, MCF7, 72 h, read-out: IC50
[5] = Homo sapiens, LS180, 72 h, read-out: IC50

Row | Compound | IC50 (HL-60; hl-60) | IC50 (MCF7; mcf7) | IC50 ([1]; ls180) | IC50 (HL-60; [2]) [µM] | IC50 (HL-60; [3]) [µM] | IC50 (MCF7; [4]) [µM] | IC50 [1, 5] [µM]
1 | COc1ccc(N(C(=O)c2ccccc2Cl)C(C(=O)NC2CCCCC2)c2cc(=O)cc(-c3ccccc3)o2)cc1 (stereo unspecified) | Not Active | Not Active | Not Active | – | – | – | –
2 | Cc1ccc(N(C(=O)c2ccccc2Cl)C(C(=O)NC2CCCCC2)c2cc(=O)c(OCc3ccccc3)co2)cc1 (stereo unspecified) | – | – | – | 12.1 | 12 | 56.3 | 63
3 | CC(C)(C)NC(=O)C(c1cc(=O)c(OCc2ccccc2)co1)N(C(=O)c1ccccc1)c1ccccc1 (stereo unspecified) | – | – | Not Active | 57.3 | 57.5 | 63.1 | –
4 | CCCCc1ccc(N(C(=O)c2ccccc2Cl)C(C(=O)NC(C)(C)C)c2cc(=O)c(OCc3ccccc3)co2)cc1 (stereo unspecified) | – | – | – | 16.2 | 16.2 | 28.6 | 88.2
5 | COc1ccc(N(C(=O)c2ccccc2Cl)C(C(=O)NC(C)(C)C)c2cc(=O)c(OCc3ccccc3)co2)cc1 (stereo unspecified) | – | – | – | 52.9 | 52.5 | 47.2 | 77.3
6 | O=C(NC1CCCCC1)C(c1cc(=O)c(OCc2ccccc2)co1)N(C(=O)c1ccccc1Cl)c1ccc(Cl)cc1 (stereo unspecified) | – | – | Not Active | 30.5 | 30.2 | 168 | –
7 | Cc1ccc(N(C(=O)c2ccccc2Cl)C(C(=O)NC(C)(C)C)c2cc(=O)c(OCc3ccccc3)co2)cc1 (stereo unspecified) | – | – | – | 42 | 41.7 | 53.8 | 88.3
8 | Cc1ccc(N(C(=O)c2ccccc2)C(C(=O)NC2CCCCC2)c2cc(=O)c(OCc3ccccc3)co2)cc1 (stereo unspecified) | – | – | – | 11.3 | 11.2 | 11.2 | 20.2
9 | Cc1ccc(N(C(=O)c2ccccc2)C(C(=O)NC(C)(C)C)c2cc(=O)cc(-c3ccccc3)o2)cc1 (stereo unspecified) | – | – | – | 33 | 33.1 | 54.9 | 122
10 | O=C(NC1CCCCC1)C(c1cc(=O)c(OCc2ccccc2)co1)N(C(=O)c1ccccc1Cl)c1ccccc1 (stereo unspecified) | – | – | – | 66.2 | 66.1 | 84.2 | 97.3
11 | O=C(NC1CCCCC1)C(c1cc(=O)cc(-c2ccccc2)o1)N(C(=O)c1ccccc1Cl)c1ccccc1 (stereo unspecified) | – | Not Active | Not Active | 72 | 72.4 | – | –
12 | COc1cccc2c1C(=O)c1c(O)c3c(c(O)c1C2=O)C[C@@](O)(C(=O)CO)C[C@@H]3O[C@H]1C[C@H](N)[C@H](O)[C@H](C)O1 [DOXORUBICIN] | – | – | – | 0.01 | – | – | –
13 | COc1ccc(N(C(=O)c2ccccc2Cl)C(C(=O)NC(C)(C)C)c2cc(=O)cc(-c3ccccc3)o2)cc1 (stereo unspecified) | – | – | – | 13.8 | 13.8 | 9.1 | 16.1
14 | Cc1ccc(N(C(=O)c2ccccc2Cl)C(C(=O)NC2CCCCC2)c2cc(=O)cc(-c3ccccc3)o2)cc1 (stereo unspecified) | – | Not Active | Not Active | 22.2 | 22.4 | – | –
15 | O=C(NC1CCCCC1)C(c1cc(=O)c(OCc2ccccc2)co1)N(C(=O)c1ccccc1)c1ccc(Cl)cc1 (stereo unspecified) | – | Not Active | Not Active | 14.7 | 14.8 | – | –
